From PubChem
Hep lipid drop – inhibitors of hepatocyte lipid droplet formation, primary screen, imaging, high-throughput imaging, BODIPY stain | AML12 mouse hepatocytes, oleate lipid droplets | inhibition, % at 6.5 µM | 240,000 tested, 0.4% active | AID 1656, 2009;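 active = lipid droplet intensity inhibited by at least 50%, with more than 500 cells counted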
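Technique: fluorescence imaging, 20x objective, two fields per well / Assay system: AML12 hepatocytes (mouse) / Measure: % inhibition of lipid droplet signal / Doses: 6.5 µM single-point dosing / Incubation: overnight exposure / Reagent: 100 µM oleic acid challenge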
MDM2 E3 inh – MDM2-luciferase reporter signal enhancers, primary screen, MDM2 E3 ligase inhibitor project, cell-based, luminescence, 1536-well | E3 ubiquitin-protein ligase Mdm2 (Homo sapiens), Q00987 | cell-based MDM2 ubiquitination luciferase reporter, 2 h; 0 = plate control, 100 = twice control, blank-subtracted | signal enhancement, % at 5 µM | 210,000 tested, 0.11% active | AID 1230, 2008;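 active = signal enhancement of 30% or more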;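 note: luminescence tracks abundance of the self-degrading MDM2-luciferase fusion protein; higher signal means inhibition of MDM2 E3 ligase activity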
Target sequence (Q00987 whole entry, looked up, the tested form may be a part): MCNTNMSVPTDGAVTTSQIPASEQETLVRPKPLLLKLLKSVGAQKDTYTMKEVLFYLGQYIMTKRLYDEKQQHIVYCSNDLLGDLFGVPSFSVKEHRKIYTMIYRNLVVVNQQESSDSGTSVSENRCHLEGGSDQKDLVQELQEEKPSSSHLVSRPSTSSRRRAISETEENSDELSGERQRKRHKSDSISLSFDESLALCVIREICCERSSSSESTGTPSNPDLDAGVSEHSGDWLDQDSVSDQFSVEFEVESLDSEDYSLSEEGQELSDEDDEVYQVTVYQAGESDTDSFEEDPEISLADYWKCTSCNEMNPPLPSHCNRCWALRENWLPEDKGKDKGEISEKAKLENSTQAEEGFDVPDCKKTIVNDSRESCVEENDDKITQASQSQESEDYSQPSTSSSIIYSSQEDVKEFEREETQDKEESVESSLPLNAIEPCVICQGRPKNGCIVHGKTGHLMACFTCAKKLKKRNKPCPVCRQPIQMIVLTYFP
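System: stable MDM2–luciferase fusion reporter cells / Input: 2000 cells seeded into each well / Schedule: 4 h settle plus 2 h compound, 37 °C / Compound: single-point 5 µM / Buffer or medium: cells held in DMEM / Benchmarks: control and blank well means / Evaluation: percent signal gain over controls, blank-subtracted / Measured by: luciferase luminescence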
pCIP destab – p/CIP-EGFP fusion destabilizers, primary screen, fluorescence, F442A cells | Q05BA5 | 16 h | decrease of EGFP signal, % at 10 µM | 290,000 tested, 0.01% active;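 active = EGFP signal decrease of at least 30% at 10 µM or well 3 SD below plate mean, unless failing retest; inactive = the rest, including hits failing retest or dose response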
Lipid drop inh – hepatocyte lipid droplet accumulation inhibitors, confirmation, imaging, AML12 mouse hepatocytes, single concentration, high-content. BODIPY lipid droplet imaging; droplets induced with 100 µM oleic acid. inhibition, % at 5.2 µM. 870 tested, 65% active. shares compounds with Hep lipid drop;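 active = inhibition of lipid droplet metric at least 50%, with more than 300 cells in each of four replicates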
AML12 tox img – AML12 hepatocyte cytotoxicity, counter-screen for hepatic lipid droplet formation project, imaging, DAPI nuclear morphology imaging; shares compounds with Hep lipid drop; AML12 mouse hepatocytes; stronger effect = higher value; cells fed 100 µM oleate overnight; z-score at 5 µM; 870 tested, 3% active; AID 463200, 2010; in the data active = z-score above about 6.3;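 note: compound exposure lasted overnight at 37 °C before fixation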
AML12 tox ATP – AML12 hepatocyte cytotoxicity, confirmation, cytotoxicity control for hepatic lipid droplet formation project, cell-based, single concentration; cytotoxicity, % at 50 µM; 530 tested, under 10 active; AML12 mouse hepatocyte viability, ATP luminescence; cells loaded with 100 µM oleic acid; shares compounds with Hep lipid drop;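 active = cytotoxicity above 50% in each of four replicates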;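 note: compound exposure lasted overnight at 37 °C before the ATP read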
Large screens that a line does not name were inactive (follow-up assays come after a bar, where shown). This is one part of a sample in which hits are shown more often than they occur.

CCCCNC(=O)CC1N=C2c3ccccc3N=C(SCC(=O)Nc3cccc(OC)c3)N2C1=O (centres undefined)	none (no result: Hep lipid drop)
Cc1cc2nn(-c3ccc(Cl)cc3)nc2cc1N	Hep lipid drop 62.5 (no result: MDM2 E3 inh) | Lipid drop inh 72.7 | AML12 tox img inactive | AML12 tox ATP inactive
Cc1ccc2c(C(=O)CNc3nncs3)c(C)[nH]c2c1	none
CCc1cccc(CC)c1NC(=S)NCCc1c(C)[nH]c2ccc(C)cc12	none (no result: MDM2 E3 inh)
CN(C)S(=O)(=O)c1ccc(C(=O)NCc2ccc3[nH]c4c(c3c2)CCCC4)cc1	none (no result: MDM2 E3 inh)
O=C(N1CCCCC1)C1(S(=O)(=O)c2ccccc2)CC=CC1	none (no result: MDM2 E3 inh)
CCc1c(C#N)c(SCCC(=O)Nc2ccc(F)cc2)nc2c1C(=O)CC(C)(C)C2	none
C=C(C)c1cccc(C(C)(C)NC(=O)Nc2ccccc2OCC)c1	Hep lipid drop 52.5 | Lipid drop inh inactive | AML12 tox img inactive
Cc1ccc(C(=O)Nc2ccc(N3CCN(C(=O)c4cccs4)CC3)cc2)c(Cl)c1	none (no result: MDM2 E3 inh)
CCCCN(CCCNC(=O)Cn1nc(CC)n2c(cc3sc(C)cc32)c1=O)Cc1ccccc1	Hep lipid drop 69.1 (no result: MDM2 E3 inh) | Lipid drop inh 88.9 | AML12 tox img inactive | AML12 tox ATP inactive
CCN(CC)S(=O)(=O)c1ccc2oc(C(=O)N3CCOCC3)c(C)c2c1	none
CCOC(=O)CC1C(=O)NCCN1c1nc2c(C)cccn2c(=O)c1/C=C1\SC(=S)N(CC(C)C)C1=O (centres undefined)	none
Cc1[nH]n(-c2ccccc2)c(=O)c1N=Nc1cccc([N+](=O)[O-])c1	none (no result: Hep lipid drop, MDM2 E3 inh)
CCc1c(C#N)c(SCCC(=O)Nc2cccc(OC)c2)nc2c1C(=O)CC(C)(C)C2	Hep lipid drop 58.5 | Lipid drop inh 101.4 | AML12 tox img inactive | AML12 tox ATP inactive
O=C(CSc1nnc(-c2ccc(F)cc2)o1)NC1CCCC1	none (no result: MDM2 E3 inh)
COC(=O)c1cc(Cl)cc(Cl)c1OS(=O)(=O)N(C)C	none
Cc1nnc(SC(C)C(=O)N2CCc3ccccc32)s1 (centres undefined)	none
COc1ccc(-c2csc(NC(=O)CN3C(=O)CCC3=O)n2)cc1	none
CC(=O)Nc1ccc(S(=O)(=O)NC2CC3CCC2C3)cc1 (centres undefined)	none (no result: MDM2 E3 inh)
CCc1cc2c(=O)c(-c3nc4ccccc4n3C)c(C)oc2c(CN2CCN(C)CC2)c1O	none
COc1ccc(CNC(=O)CN2C(=O)NC(C)(c3cccc4ccccc34)C2=O)cc1OC (centres undefined)	Hep lipid drop 77.5 (no result: MDM2 E3 inh) | Lipid drop inh 105.2 | AML12 tox img inactive | AML12 tox ATP inactive
Nc1[nH]n(-c2ccccc2)c(=O)c1N=Nc1ccccc1	none
Cc1ccc(Nc2nc(/N=C/NO)n[nH]2)cc1C	none
CC(Sc1nnc(-c2ccccc2)c(-c2ccccc2)n1)C(=O)N1CCc2ccccc21 (centres undefined)	Hep lipid drop 57.4 | Lipid drop inh 81.8 | AML12 tox img inactive | AML12 tox ATP inactive
C=CCN(C(=O)c1csnn1)C(C(=O)NC1CCCCC1)c1ccccc1F (centres undefined)	Hep lipid drop 55.7 (no result: MDM2 E3 inh) | Lipid drop inh 92.6 | AML12 tox img inactive | AML12 tox ATP inactive
CC(C)c1ccc(/C=N/Nc2cc(N3CCOCC3)nc(N3CCOCC3)n2)cc1	none
CS(=O)(=O)N1CCC(C(=O)Nc2cccc([N+](=O)[O-])c2)CC1	none
Nc1c(Cl)ncnc1N/N=C/c1ccccn1	none
O=C(CNc1ccccc1)N/N=C/c1cn(-c2ccccc2)nc1-c1ccccc1	Hep lipid drop 58.4 | Lipid drop inh inactive | AML12 tox img inactive
CCOC(=O)c1ccc(N2CCN(c3ccc(F)cc3)CC2)c(NC(=O)Nc2cccc(OC)c2)c1	none
CCCOc1ccc(C(=O)Nc2nc(C)c(Cc3ccc4c(c3)OCO4)s2)cc1	none
COc1ccccc1NS(=O)(=O)c1cccc(C(=O)N/N=C/c2c(C)nn(-c3ccccc3)c2N2CCCC2)c1	none
O=C(Nc1ccccc1)c1cc2ccccc2o1	none
CC(=O)c1cccc(N=Nc2c(-c3ccccc3)[nH]n(-c3ccccc3)c2=O)c1	Hep lipid drop 101.0 | Lipid drop inh 109.6 | AML12 tox img inactive | AML12 tox ATP inactive
C=CCN1C(=O)c2ccccc2Sc2ccc(C(=O)NC(C)C)cc21	none (no result: MDM2 E3 inh)
COc1ccc(-c2nc3c(c4nnc(SC(C)C(=O)Nc5ccc(C)cc5)n24)COC(C)(C)C3)cc1 (centres undefined)	Hep lipid drop 62.1 | Lipid drop inh 79.4 | AML12 tox img inactive | AML12 tox ATP inactive
O=S(=O)(Nc1cccc(-c2nc3cccnc3s2)c1)c1cccs1	none
COc1ccc(S(=O)(=O)N2CCOC2CNC(=O)C(=O)NCCN2CCOCC2)cc1OC (centres undefined)	none (no result: MDM2 E3 inh)
OC(COc1ccc2cc(Br)ccc2c1)Cn1ccnc1 (centres undefined)	Hep lipid drop 52.8 (no result: MDM2 E3 inh) | Lipid drop inh inactive | AML12 tox img inactive
Cc1ccc(C(=O)Nn2c(C)nc3ccccc3c2=O)cc1C	none (no result: MDM2 E3 inh)
Cc1cccc(-c2sc(Nc3ccccc3)n[n+]2-c2ccc(F)cc2)c1	none (no result: MDM2 E3 inh)
O=C(COC(=O)c1cc(S(=O)(=O)N2CCOCC2)ccc1O)NCCc1ccccc1	none
CCOC(=O)COc1ccc(C2NC(C(=O)O)CS2)cc1 (centres undefined)	none
Cc1ccc2c(c1)N(C(=O)CCC(=O)NC1CCCCCC1)CC(C)O2 (centres undefined)	none (no result: MDM2 E3 inh)
Cc1ccc2[nH]c(C)c(CC(=O)NCc3ccccc3)c2c1	Hep lipid drop 71.8 (no result: MDM2 E3 inh) | Lipid drop inh 68.2 | AML12 tox img inactive | AML12 tox ATP inactive
COc1ccc(Cl)cc1NC(=O)CCS(=O)(=O)c1ccc(C)cc1	none (no result: MDM2 E3 inh)
Cc1[nH]n(-c2ccccc2)c(=O)c1N=Nc1cccc(Cl)c1	Hep lipid drop 63.7 (no result: MDM2 E3 inh) | Lipid drop inh 100.6 | AML12 tox img inactive | AML12 tox ATP inactive
CCN(CC)S(=O)(=O)c1ccc(C(=O)NCc2ccc3[nH]c4c(c3c2)CCCC4)cc1	Hep lipid drop 85.4 (no result: MDM2 E3 inh) | Lipid drop inh 90.4 | AML12 tox img inactive | AML12 tox ATP inactive
Cc1ccc(NS(=O)(=O)c2cccc([N+](=O)[O-])c2)nc1	none
Cc1nc(Nc2ccc(O)cc2)c2c3c(sc2n1)CCCC3	Hep lipid drop 60.3 | Lipid drop inh 75.2 | AML12 tox img inactive
CC(=O)Nc1ccc(S(=O)(=O)Nc2ccc(Cc3ccncc3)cc2)cc1	none (no result: MDM2 E3 inh)
CCC(=O)N1CCN=C1SCc1c(F)cccc1Cl	none (no result: MDM2 E3 inh)
N#Cc1ccc(Cl)cc1NC(=O)COC(=O)[C@H](CCC(N)=O)NC(=O)c1ccc(F)cc1	none
CC1(C)CC(CCC(=O)Nc2ccc(S(N)(=O)=O)cc2)C(=O)O1 (centres undefined)	none (no result: Hep lipid drop)
CCc1cc2c(=O)c(-c3nc4ccccc4n3C)c(C)oc2c(CN2CCOCC2)c1O	Hep lipid drop 50.0 | Lipid drop inh 88.3 | AML12 tox img inactive | AML12 tox ATP inactive
Nc1ccccc1C(O)(Cc1ccccc1)c1ccccc1 (centres undefined)	none (no result: Hep lipid drop, MDM2 E3 inh)
CN(C)/C=N/n1cnc2ccccc2c1=O	Hep lipid drop 61.1 | Lipid drop inh inactive | AML12 tox img inactive
